This note sets out measurements from ChEMBL document CHEMBL5537199, “Discovery and SAR Study of Boronic Acid-Based Selective PDE3B Inhibitors from a Novel DNA-Encoded Library” (J Med Chem, 2024).

Test [1] deals with T1, cGMP-inhibited 3',5'-cyclic phosphodiesterase 3B (Homo sapiens, UniProt Q13370). The test can be described thus: Inhibition of PDE3B (unknown origin) expression in adipocytes assessed as reduction in lipid hydrolysis at 10 uM. It counts as cell-based.
Target sequence in this assay (Q13370 whole entry, looked up, the tested form may be a part): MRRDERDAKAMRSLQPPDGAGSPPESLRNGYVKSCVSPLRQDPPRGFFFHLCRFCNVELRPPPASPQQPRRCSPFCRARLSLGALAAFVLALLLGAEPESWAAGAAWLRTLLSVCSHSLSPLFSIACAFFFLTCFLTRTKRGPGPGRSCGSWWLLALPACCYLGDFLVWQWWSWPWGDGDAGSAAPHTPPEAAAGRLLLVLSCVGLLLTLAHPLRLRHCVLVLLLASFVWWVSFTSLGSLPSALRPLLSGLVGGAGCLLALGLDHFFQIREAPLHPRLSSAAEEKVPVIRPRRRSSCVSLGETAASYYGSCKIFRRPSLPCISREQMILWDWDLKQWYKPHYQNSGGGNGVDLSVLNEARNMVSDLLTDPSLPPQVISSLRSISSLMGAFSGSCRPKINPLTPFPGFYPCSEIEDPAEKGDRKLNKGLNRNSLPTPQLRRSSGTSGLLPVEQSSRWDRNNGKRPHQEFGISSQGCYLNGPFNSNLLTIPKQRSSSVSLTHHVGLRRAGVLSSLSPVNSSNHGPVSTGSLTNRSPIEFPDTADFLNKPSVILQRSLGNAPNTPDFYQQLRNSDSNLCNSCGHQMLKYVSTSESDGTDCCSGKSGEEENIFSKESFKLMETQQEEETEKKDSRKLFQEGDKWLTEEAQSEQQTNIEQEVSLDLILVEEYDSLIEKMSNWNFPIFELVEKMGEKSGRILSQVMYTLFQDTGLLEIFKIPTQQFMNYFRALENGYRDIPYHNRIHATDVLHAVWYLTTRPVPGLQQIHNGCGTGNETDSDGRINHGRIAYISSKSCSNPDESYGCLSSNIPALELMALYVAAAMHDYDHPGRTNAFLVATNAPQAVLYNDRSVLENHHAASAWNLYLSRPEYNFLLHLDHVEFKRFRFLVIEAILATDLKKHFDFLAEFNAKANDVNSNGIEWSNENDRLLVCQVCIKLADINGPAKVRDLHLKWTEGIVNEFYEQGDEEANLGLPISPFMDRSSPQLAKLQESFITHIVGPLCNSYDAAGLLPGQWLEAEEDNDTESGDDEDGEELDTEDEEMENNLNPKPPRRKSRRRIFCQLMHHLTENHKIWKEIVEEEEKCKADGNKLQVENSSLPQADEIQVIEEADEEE
Test [2] can be described thus: Selectivity ratio of inhibition for PDE3A (M1 to Q1141 residues) (unknown origin) by RF-MS assay to inhibition for PDE3B (M1 to E1112 residues) (unknown origin) by RF-MS assay.
The target in test [3] is T1, cGMP-inhibited 3',5'-cyclic phosphodiesterase 3B. The test can be described thus: Inhibition of full-length PDE3B (M1 to E1112 residues) (unknown origin) using FAM-cAMP as substrate incubated for 120 mins by TR-FRET IMAP assay. A digest of the protocol: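 Buffer 50 mM Tris-HCl pH 7.5, 8.3 mM MgCl2, 1.7 mM EGTA, 0.05% BSA. Compounds run as a concentration curve with a top final concentration of 100 μM. DMSO and 10 μM trequinsin served as controls. Terbium TR-FRET ratio read at 520:490 nm.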
Target sequence in this assay (Q13370 whole entry, the tested form may be a part): as the sequence (Q13370 whole entry, looked up, the tested form may be a part) above

Test [4] can be described thus: Selectivity ratio of inhibition for PDE3A (M1 to Q1141 residues) (unknown origin) by IMAP assay to inhibition for PDE3B (M1 to E1112 residues) (unknown origin) by IMAP assay.
The target in test [5] is cGMP-inhibited 3',5'-cyclic phosphodiesterase 3A (Homo sapiens, UniProt Q14432). The experiment in a line: Inhibition of PDE3A (M1 to Q1141 residues) (unknown origin) using FAM-cAMP as substrate incubated for 45 mins by TR-FRET IMAP assay. A digest of the protocol: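 Full-length PDE3A at 1.6 nM with 50 nM FAM-cAMP, 45 min reaction. Buffer 50 mM Tris-HCl pH 7.5, 8.3 mM MgCl2, 1.7 mM EGTA, 0.05% BSA. Compounds run as a concentration curve with a top final concentration of 100 μM. DMSO and 10 μM trequinsin served as controls. TR-FRET read at Ex 337 nm, Em 520/490 nm.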
cGMP-inhibited 3',5'-cyclic phosphodiesterase 3A, sequence (Q14432 whole entry, the tested form may be a part): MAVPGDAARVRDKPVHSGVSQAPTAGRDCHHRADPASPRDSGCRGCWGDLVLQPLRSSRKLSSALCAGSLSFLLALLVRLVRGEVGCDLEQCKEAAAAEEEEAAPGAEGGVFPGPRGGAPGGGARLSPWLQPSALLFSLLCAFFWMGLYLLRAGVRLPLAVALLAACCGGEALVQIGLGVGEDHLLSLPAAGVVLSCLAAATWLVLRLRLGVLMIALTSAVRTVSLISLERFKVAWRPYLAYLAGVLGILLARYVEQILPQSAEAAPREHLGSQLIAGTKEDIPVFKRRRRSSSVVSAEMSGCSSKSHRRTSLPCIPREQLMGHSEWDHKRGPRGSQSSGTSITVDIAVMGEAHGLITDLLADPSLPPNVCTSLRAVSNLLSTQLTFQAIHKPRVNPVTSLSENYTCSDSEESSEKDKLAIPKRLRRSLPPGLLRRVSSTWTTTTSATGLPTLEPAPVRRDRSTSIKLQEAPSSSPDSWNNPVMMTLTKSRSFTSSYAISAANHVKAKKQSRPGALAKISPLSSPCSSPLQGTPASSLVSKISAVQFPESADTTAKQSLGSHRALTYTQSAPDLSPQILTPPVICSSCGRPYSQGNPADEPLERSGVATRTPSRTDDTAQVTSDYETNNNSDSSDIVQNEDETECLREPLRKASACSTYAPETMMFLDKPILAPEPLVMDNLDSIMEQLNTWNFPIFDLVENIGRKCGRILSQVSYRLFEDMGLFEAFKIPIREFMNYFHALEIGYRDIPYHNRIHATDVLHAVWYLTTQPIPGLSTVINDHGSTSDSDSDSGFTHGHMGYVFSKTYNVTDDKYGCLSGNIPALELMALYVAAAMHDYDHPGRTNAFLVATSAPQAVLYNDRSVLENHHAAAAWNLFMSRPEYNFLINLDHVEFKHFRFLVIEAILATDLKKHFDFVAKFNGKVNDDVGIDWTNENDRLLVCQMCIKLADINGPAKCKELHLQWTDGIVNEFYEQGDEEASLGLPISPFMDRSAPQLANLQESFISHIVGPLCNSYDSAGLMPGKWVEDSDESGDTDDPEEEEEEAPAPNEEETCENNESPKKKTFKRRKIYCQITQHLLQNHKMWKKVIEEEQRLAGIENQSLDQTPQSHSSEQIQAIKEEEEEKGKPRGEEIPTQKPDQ

Molecules are shown by their SMILES. pIC50: −log10 of the molar value. Active and inactive are the calls of the source. No cut-off for these calls is given here.

Consider `CNC(=O)[C@@H](NC(=O)c1cc(NC(=O)c2cc(C)c3ccccc3n2)cc(B(O)O)c1)C1CCCCC1`, for which, in test [1], the inhibition entry is “Active”. Further, the values for the Selectivity ratio in test [2] and in test [4] were 1.1 and 0.7, respectively. Besides, the pIC50 was 8.10 in test [3] and 8.30 in test [5].
The like results for `COCC(C)NC(=O)c1cc(NC(=O)c2cc(OC)c3ccc(OC)cc3n2)cc(B(O)O)c1` (configuration not stated) were, in that order, “Active”, 46, more than 300, 6.50 and less than 4.00.
With `CC1CC(=O)NN=C1c1ccc(NC2=C(Cc3cccc(-c4ccccc4)c3)C(=O)CCC2)cc1` (configuration not stated), the inhibition result in test [1] was “Active”.
On to `CNC(=O)[C@@H](NC(=O)c1cc(NC(=O)c2ccc3ncccc3n2)cc(B(O)O)c1)C1CCCCC1`, for which the Selectivity ratio was 0.6 in test [2] and 0.7 in test [4]. In addition, the results for the pIC50 in test [3] and in test [5] were 6.70 and 6.90, respectively.
As for `CNC(=O)[C@@H](NC(=O)c1cc(NC(=O)c2ccc3ccncc3n2)cc(B(O)O)c1)C1CCCCC1`, the Selectivity ratio in test [2] stood at 0.7; in test [4], 0.5. For the same molecule, the results for the pIC50 in test [3] and in test [5] were 6.50 and 6.80, respectively.
Take `COc1ccc2c(OC)cc(C(=O)Nc3cc(B(O)O)cc(C(=O)NCC(C)C)c3)nc2c1`: the Selectivity ratio was 56 in test [2] and 14 in test [4]. The pIC50 is 5.80 in test [3] and 4.60 in test [5].
Consider `COc1ccc2c(OC)cc(C(=O)Nc3cc(B(O)O)cc(C(=O)N(C)Cc4ccccc4)c3)nc2c1`, for which the Selectivity ratio was 62 in test [2] and 21 in test [4]. Moreover, the pIC50 in test [3] is 6.20; in test [5], 4.80.
The like results for `CNC(=O)[C@@H](NC(=O)c1cc(NC(=O)c2cnc3ccccc3c2)cc(B(O)O)c1)C1CCCCC1` were, in that order, 0.9, 0.7, 4.70 and 4.90.
For `CNC(=O)[C@@H](NC(=O)c1cc(NC(=O)c2cc(C)c3c(=O)[nH]c(=O)[nH]c3n2)cc(B(O)O)c1)C1CCCCC1`, the results for the Selectivity ratio in test [2] and in test [4] were 1.2 and 0.8, respectively. Also, the pIC50 was 4.70 in test [3] and 4.80 in test [5].
`COc1ccc2c(OC)cc(C(=O)Nc3cc(B(O)O)cc(C(=O)N[C@H](C(N)=O)C(C)C)c3)nc2c1`: the Selectivity ratio in test [2] came out at 30; in test [4], 15. Also, the pIC50 in test [3] was 6.50; in test [5], 5.30.
The like results for `COC(=O)c1cc(NC(=O)c2cc(OC)c3ccc(OC)cc3n2)cc(B(O)O)c1` were, in that order, more than 177, more than 52, 5.70 and less than 4.00.
`COc1ccc2c(OC)cc(C(=O)Nc3cc(B(O)O)cc(C(=O)N(C)C)c3)nc2c1`: the Selectivity ratio is 63 in test [2] and 23 in test [4]. For the same molecule, the pIC50 was 5.70 in test [3] and 4.30 in test [5].
